Assay results reported in ChEMBL document CHEMBL4433212, “First-of-its-kind STARD3 Inhibitor: In Silico Identification and Biological Evaluation as Anticancer Agent” (ACS Med Chem Lett, 2019).
Values belong to the compound of their own block, whether it stands above or below them. The source made the active and inactive calls. The rule behind the calls is not given here.

Key:
[1] = target: T1, StAR-related lipid transfer protein 3 (Homo sapiens) (UniProt Q14849); test: Inhibition of STARD3 in human MDA-MB-231 cells assessed as increase in phosphorylated FAK protein level at Tyr397 residue at 100 uM incubated for 24 hrs by Western blot analysis; type: cell-based
T1 sequence (whole entry): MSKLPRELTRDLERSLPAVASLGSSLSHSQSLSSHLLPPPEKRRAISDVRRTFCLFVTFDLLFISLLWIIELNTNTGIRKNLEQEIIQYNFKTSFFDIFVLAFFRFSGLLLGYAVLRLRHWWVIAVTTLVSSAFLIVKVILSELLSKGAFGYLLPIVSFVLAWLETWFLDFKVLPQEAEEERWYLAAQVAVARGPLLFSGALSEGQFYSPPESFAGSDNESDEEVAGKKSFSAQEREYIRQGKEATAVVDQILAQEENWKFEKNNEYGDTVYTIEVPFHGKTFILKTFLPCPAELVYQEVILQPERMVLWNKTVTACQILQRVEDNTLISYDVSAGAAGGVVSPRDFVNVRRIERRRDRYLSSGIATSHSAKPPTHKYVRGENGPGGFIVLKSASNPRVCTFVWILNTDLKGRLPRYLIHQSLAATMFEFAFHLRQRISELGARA
Outline: (§1)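 MDA-MB-231 cells treated with 100 μM inhibitor for 24 and 48 h; total FAK and pTyr397-FAK levels assessed by Western blot against untreated cells.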

[2] = target: T2, StAR-related lipid transfer protein 3 (Homo sapiens, UniProt Q14849); test: Inhibition of recombinant human His-tagged StAR-related lipid transfer protein 3 START domain expressed in Escherichia coli BL21(DE3) cells assessed as reduction of protein interaction with cholesterol using 3-hexanoyl-NBD Cholesterol as substrate incubated for 5 mins by competition binding fluorescent assay
T2 sequence (Q14849 whole entry): T1 sequence (whole entry)
Outline: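 Competition binding fluorescent assay of cholesterol binding to STARD3, adapted from Tsujishita and Hurley; STARD3 used at 5 μM, selected from a binding titration curve as giving 55.9% completely bound state; IC50 determined.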

HCT-116 [3] = test: Anticlonogenic activity against human HCT116 cells assessed as reduction in cell proliferation after 10 days with replacement of medium for every 3 days by crystal violet staining based visual analysis; type: functional
Outline: (§2)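 MCF7, MDA-MB-231 and HCT-116 cells treated with a range of inhibitor concentrations, grown until colonies became visible; colony forming efficiency scored by visual inspection.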

[4] = target: T1, StAR-related lipid transfer protein 3 (Homo sapiens); test: Inhibition of STARD3 in human MDA-MB-231 cells assessed as increase in phosphorylated FAK protein level at Tyr397 residue at 100 uM incubated for 48 hrs by Western blot analysis; type: cell-based; outline: as §1
MCF7 [5] = test: Antiproliferative activity against human MCF7 cells after 96 hrs by Cell Titer-Glo based luminescence assay; type: functional; conditions: MCF7, 96 h
[6] = target: T1, StAR-related lipid transfer protein 3 (Homo sapiens); test: Inhibition of STARD3 in human MDA-MB-231 cells assessed as increase in FAK protein level at 100 uM incubated for 48 hrs by Western blot analysis; type: cell-based; outline: as §1
MDA-MB-231 [7] = test: Anticlonogenic activity against human MDA-MB-231 cells assessed as reduction in cell proliferation after 10 days with replacement of medium for every 3 days by crystal violet staining based visual analysis; type: functional; outline: as §2
NIH3T3 = test: Effect on STARD3 mRNA level in mouse NIH/3T3 cells at 0 to 100 uM incubated for 48 hrs by RT-PCR method; type: ADME, cell-based; conditions: nih3t3, 48 h
Outline: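 NIH3T3 fibroblasts exposed to two inhibitor concentrations for 48 h; STARD3 mRNA level then measured.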

[8] = target: T1, StAR-related lipid transfer protein 3 (Homo sapiens); test: Inhibition of STARD3 in human MDA-MB-231 cells assessed as increase in FAK protein level at 100 uM incubated for 24 hrs by Western blot analysis; type: cell-based; outline: as §1
MCF7 [9] = test: Anticlonogenic activity against human MCF7 cells assessed as reduction in cell proliferation after 10 days with replacement of medium for every 3 days by crystal violet staining based visual analysis; type: functional; outline: as §2
[10] = target: T3, StAR-related lipid transfer protein 3 (Mus musculus) (UniProt Q61542); test: Induction of STARD3 degradation in cycloheximide treated mouse NIH/3T3 cells at 100 uM incubated for 24 hrs followed by addition of cycloheximide and measured after 12 hrs by Western blot analysis
T3 sequence (whole entry): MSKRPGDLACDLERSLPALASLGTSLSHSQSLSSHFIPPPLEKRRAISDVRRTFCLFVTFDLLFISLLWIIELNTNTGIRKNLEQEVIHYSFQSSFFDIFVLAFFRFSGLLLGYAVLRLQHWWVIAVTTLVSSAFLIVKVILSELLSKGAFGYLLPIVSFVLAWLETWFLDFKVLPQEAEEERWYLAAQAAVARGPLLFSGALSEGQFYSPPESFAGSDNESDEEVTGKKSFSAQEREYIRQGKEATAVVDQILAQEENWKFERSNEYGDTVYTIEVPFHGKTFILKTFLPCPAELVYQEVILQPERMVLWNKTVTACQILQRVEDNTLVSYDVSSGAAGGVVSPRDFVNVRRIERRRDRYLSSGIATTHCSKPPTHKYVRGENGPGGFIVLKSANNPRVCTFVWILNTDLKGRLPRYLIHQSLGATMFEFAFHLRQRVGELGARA
Outline: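 NIH3T3 fibroblasts pretreated with 100 μM inhibitor for 24 h, then given cycloheximide 10 μg/mL and harvested at timed points (hours); STARD3 protein followed by Western blot to track degradation kinetics.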

HCT-116 [11] = test: Antiproliferative activity against human HCT116 cells after 96 hrs by Cell Titer-Glo based luminescence assay; type: functional; conditions: HCT-116, 96 h
MDA-MB-231 [12] = test: Antiproliferative activity against human MDA-MB-231 after 96 hrs by Cell Titer-Glo based luminescence assay; type: functional; conditions: MDA-MB-231, 96 h

inhibition [1]: Active
IC50 [2]: 35 µM
inhibition [4]: Active
IC50 (MCF7 [5]): 106 µM
inhibition [6]: Active
inhibition [8]: Active
Activity [10]: Active
IC50 (HCT-116 [11]): 70.7 µM
IC50 (MDA-MB-231 [12]): 49.7 µM
Structure (SMILES): O=c1nc(/C=C/c2ccc(O)c([N+](=O)[O-])c2)[nH]c2c1CCN(Cc1ccccc1)C2
Activity (HCT-116 [3]): Dose-dependent effect
Activity (MDA-MB-231 [7]): Dose-dependent effect
Activity (NIH3T3): Non-Toxic
Activity (MCF7 [9]): Dose-dependent effect

IC50 [2]: > 100 µM
Structure (SMILES): O=C1CN(c2ccc(NC(=O)c3csc(-c4cccc(Cl)c4)n3)cn2)CCN1

IC50 [2]: > 100 µM
Structure (SMILES): O=C(/C=C/c1ccccc1F)Nc1ccc(N2CCNC(=O)C2)c(Cl)c1

IC50 [2]: > 100 µM
Structure (SMILES): O=C(COC(=O)c1ccc(-c2ccc(O)cc2)cc1)NCc1ccc(F)cc1
